# Assay results: ChEMBL document CHEMBL3779767, “Identification of potent and selective MTH1 inhibitors” (Bioorg Med Chem Lett, 2016)
# The source made the active and inactive calls. The calls are words filed in the database; no cut-off is given here.
# What was measured:
# [1] = molecular target: Casein kinase I isoform delta (Homo sapiens) (UniProt P48730); assay: Inhibition of partial length human CSNK1D expressed in bacterial system at 1 uM
# How it was run: (§1)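 Single-point screen within a 97-kinase profiling panel, with the test compound at 1 µM.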
# [2] = molecular target: Mitogen-activated protein kinase 9 (Homo sapiens) (UniProt P45984); assay: Inhibition of partial length human JNK2 expressed in mammalian system at 1 uM; how it was run: as §1
# [3] = molecular target: Serine/threonine-protein kinase pim-2 (Homo sapiens) (UniProt Q9P1W9); assay: Inhibition of partial length human PIM2 expressed in bacterial system at 1 uM
# How it was run: (§2)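 Single-concentration screen across a panel of 97 kinases, with the test compound at 1 uM.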
# [4] = molecular target: Proto-oncogene tyrosine-protein kinase receptor Ret (Homo sapiens) (UniProt P07949); assay: Inhibition of partial length human RET expressed in bacterial system at 1 uM; how it was run: as §2
# [5] = Half life in human plasma; format: ADME, cell-free
# How it was run: (§3)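 Plasma stability was measured in human and rat plasma, with half-life reported in hours.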
# [6] = molecular target: Ephrin type-A receptor 2 (Homo sapiens) (UniProt P29317); assay: Inhibition of partial length human EPHA2 expressed in bacterial system at 1 uM; how it was run: as §1
# [7] = molecular target: Tyrosine-protein kinase ZAP-70 (Homo sapiens) (UniProt P43403); assay: Inhibition of partial length human ZAP70 expressed in mammalian system at 1 uM; how it was run: as §2
# [8] = system: Epidermal growth factor receptor (Homo sapiens), P04626+P00533+Q15303+P21860 [L858R]; assay: Inhibition of partial length human EGFR L858R mutant expressed in bacterial system at 1 uM
# How it was run: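 Single-concentration screen at 1 µM test concentration, run as part of a commercial binding/activity profiling panel covering 97 kinases.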
# [9] = molecular target: Fibroblast growth factor receptor 2 (Homo sapiens) (UniProt P21802); assay: Inhibition of partial length human FGFR2 expressed in bacterial system at 1 uM; how it was run: as §1
# [10] = molecular target: Phosphatidylinositol 4,5-bisphosphate 3-kinase catalytic subunit alpha isoform (Homo sapiens) (UniProt P42336); assay: Inhibition of partial length human PIK3Calpha expressed in mammalian system at 1 uM; how it was run: as §2
# [11] = molecular target: Protein kinase C epsilon type (Homo sapiens) (UniProt Q02156); assay: Inhibition of partial length human PRKCE expressed in mammalian system at 1 uM; how it was run: as §2
# [12] = molecular target: Aurora kinase B (Homo sapiens) (UniProt Q96GD4); assay: Inhibition of partial length human Aurora B expressed in mammalian system at 1 uM; how it was run: as §1
# [13] = molecular target: Serine/threonine-protein kinase PLK1 (Homo sapiens) (UniProt P53350); assay: Inhibition of partial length human PLK1 expressed in mammalian system at 1 uM; how it was run: as §2
# MDA-MB-231 = assay: Antiproliferative activity against human MDA-MB-231 cells assessed as change in phenotypic response measured after prolonged treatment; format: functional, cell-based
# Homo sapiens = organism: Homo sapiens; assay: Inhibition of partial length human CDK11 expressed in bacterial system at 1 uM
# How it was run: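 Single-concentration screen within a 97-kinase profiling panel (KinomeEdge), with the compound tested at one fixed concentration across all panel kinases.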
# HMEC = assay: Cytotoxicity against human HMEC cells assessed as change in phenotypic response measured after prolonged treatment; format: cell-based
# [14] = molecular target: RAC-alpha serine/threonine-protein kinase (Homo sapiens) (UniProt P31749); assay: Inhibition of partial length human AKT1 expressed in bacterial system at 1 uM; how it was run: as §1
# [15] = molecular target: Cyclin-dependent kinase 3 (Homo sapiens) (UniProt Q00526); assay: Inhibition of partial length human CDK3 expressed in bacterial system at 1 uM; how it was run: as §1
# [16] = molecular target: Serine/threonine-protein kinase pim-1 (Homo sapiens) (UniProt P11309); assay: Inhibition of partial length human PIM1 expressed in bacterial system at 1 uM; how it was run: as §2
# [17] = molecular target: Serine/threonine-protein kinase ULK2 (Homo sapiens) (UniProt Q8IYT8); assay: Inhibition of partial length human ULK2 expressed in mammalian system at 1 uM; how it was run: as §2
# [18] = molecular target: Ribosomal protein S6 kinase alpha-2 (Homo sapiens) (UniProt Q15349); assay: Inhibition of N-terminal partial length human RSK2 kinase domain 1 expressed in mammalian system at 1 uM; how it was run: as §1
# [19] = molecular target: Serine/threonine-protein kinase pim-3 (Homo sapiens) (UniProt Q86V86); assay: Inhibition of partial length human PIM3 expressed in bacterial system at 1 uM; how it was run: as §2
# U2OS = assay: Antiproliferative activity against human U2OS cells assessed as change in phenotypic response up to 50 uM; format: functional, cell-based
# [20] = molecular target: TGF-beta receptor type-1 (Homo sapiens) (UniProt P36897); assay: Inhibition of partial length human TGFBR1 expressed in bacterial system at 1 uM; how it was run: as §2
# [21] = molecular target: RAC-beta serine/threonine-protein kinase (Homo sapiens) (UniProt P31751); assay: Inhibition of partial length human AKT2 expressed in bacterial system at 1 uM; how it was run: as §1
# HeLa = assay: Antiproliferative activity against human HeLa cells assessed as change in phenotypic response up to 50 uM; format: functional, cell-based
# [22] = molecular target: Tyrosine-protein kinase JAK2 (Homo sapiens) (UniProt O60674); assay: Inhibition of partial length human JAK2 JH1 catalytic domain expressed in mammalian system at 1 uM; how it was run: as §1
# UOK 262 [23] = assay: Antiproliferative activity against human UOK 262 cells assessed as change in phenotypic response measured after prolonged treatment; format: functional, cell-based
# [24] = Half life in human liver microsomes; format: ADME
# How it was run: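 Incubated with human or mouse liver microsomes; the read-out was intrinsic clearance alongside half-life, given in hours.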
# [25] = system: Tyrosine-protein kinase ABL1 (Homo sapiens), P00519 [E255K]; assay: Inhibition of partial length human ABL1 E255K mutant phosphorylation expressed in mammalian system at 1 uM; how it was run: as §1
# UOK 262 [26] = assay: Antiproliferative activity against human UOK 262 cells assessed as change in phenotypic response up to 50 uM; format: functional, cell-based
# HCT-116 = assay: Antiproliferative activity against human HCT116 cells assessed as change in phenotypic response measured after prolonged treatment; format: functional, cell-based
# [27] = Intrinsic clearance in mouse liver microsomes; format: ADME
# [28] = molecular target: Macrophage colony-stimulating factor 1 receptor (Homo sapiens) (UniProt P07333); assay: Inhibition of partial length human CSF1R expressed in bacterial system at 1 uM; how it was run: as §1
# A549 = assay: Antiproliferative activity against human A549 cells assessed as change in phenotypic response measured after prolonged treatment; format: functional, cell-based
# BJ = assay: Cytotoxicity against human BJ cells assessed as change in phenotypic response measured after prolonged treatment; format: cell-based
# [29] = molecular target: Hepatocyte growth factor receptor (Homo sapiens) (UniProt P08581); assay: Inhibition of partial length human MET expressed in bacterial system at 1 uM; how it was run: as §2
# [30] = molecular target: Insulin receptor (Homo sapiens) (UniProt P06213); assay: Inhibition of partial length human INSR expressed in mammalian system at 1 uM; how it was run: as §1
# [31] = molecular target: cAMP-dependent protein kinase catalytic subunit alpha (Homo sapiens) (UniProt P17612); assay: Inhibition of partial length human PKACalpha expressed in bacterial system at 1 uM; how it was run: as §2
# [32] = Half life in rat plasma; format: ADME, cell-free; how it was run: as §3
# SW480 = assay: Antiproliferative activity against human SW480 cells assessed as change in phenotypic response measured after prolonged treatment; format: functional, cell-based
# [33] = molecular target: Platelet-derived growth factor receptor alpha (Homo sapiens) (UniProt P16234); assay: Inhibition of partial length human PDGFRalpha expressed in mammalian system at 1 uM; how it was run: as §2
# Platelet-derived growth factor receptor alpha (Homo sapiens), sequence (P16234 whole entry): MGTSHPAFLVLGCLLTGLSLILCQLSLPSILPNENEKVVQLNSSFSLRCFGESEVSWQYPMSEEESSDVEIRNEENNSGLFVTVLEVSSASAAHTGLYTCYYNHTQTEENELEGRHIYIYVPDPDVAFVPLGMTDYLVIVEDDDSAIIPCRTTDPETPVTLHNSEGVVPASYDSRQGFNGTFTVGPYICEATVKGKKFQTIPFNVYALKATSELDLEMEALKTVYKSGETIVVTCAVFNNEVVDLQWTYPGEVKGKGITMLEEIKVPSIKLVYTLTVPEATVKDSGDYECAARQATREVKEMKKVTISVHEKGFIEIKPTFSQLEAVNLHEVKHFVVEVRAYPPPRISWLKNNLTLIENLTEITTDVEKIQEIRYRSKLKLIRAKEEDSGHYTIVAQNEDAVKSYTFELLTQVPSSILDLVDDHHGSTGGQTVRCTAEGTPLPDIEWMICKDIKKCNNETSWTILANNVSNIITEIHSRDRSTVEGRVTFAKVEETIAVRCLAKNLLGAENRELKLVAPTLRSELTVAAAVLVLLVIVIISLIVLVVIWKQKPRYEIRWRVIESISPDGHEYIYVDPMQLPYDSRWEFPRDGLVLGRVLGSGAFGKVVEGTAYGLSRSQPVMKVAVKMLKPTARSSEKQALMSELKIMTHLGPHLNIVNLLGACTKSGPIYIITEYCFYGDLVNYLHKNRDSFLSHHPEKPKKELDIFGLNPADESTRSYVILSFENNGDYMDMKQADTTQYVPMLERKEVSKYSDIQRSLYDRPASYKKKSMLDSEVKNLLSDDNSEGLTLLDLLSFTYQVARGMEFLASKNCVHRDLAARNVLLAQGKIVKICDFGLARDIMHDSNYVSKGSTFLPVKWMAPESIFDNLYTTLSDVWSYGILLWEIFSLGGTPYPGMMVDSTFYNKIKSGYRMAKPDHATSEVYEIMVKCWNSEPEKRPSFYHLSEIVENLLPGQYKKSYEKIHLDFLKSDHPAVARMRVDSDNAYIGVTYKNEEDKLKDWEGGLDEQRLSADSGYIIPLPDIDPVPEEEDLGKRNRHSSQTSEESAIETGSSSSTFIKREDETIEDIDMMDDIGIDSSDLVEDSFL
# TGF-beta receptor type-1 (Homo sapiens), sequence (P36897 whole entry): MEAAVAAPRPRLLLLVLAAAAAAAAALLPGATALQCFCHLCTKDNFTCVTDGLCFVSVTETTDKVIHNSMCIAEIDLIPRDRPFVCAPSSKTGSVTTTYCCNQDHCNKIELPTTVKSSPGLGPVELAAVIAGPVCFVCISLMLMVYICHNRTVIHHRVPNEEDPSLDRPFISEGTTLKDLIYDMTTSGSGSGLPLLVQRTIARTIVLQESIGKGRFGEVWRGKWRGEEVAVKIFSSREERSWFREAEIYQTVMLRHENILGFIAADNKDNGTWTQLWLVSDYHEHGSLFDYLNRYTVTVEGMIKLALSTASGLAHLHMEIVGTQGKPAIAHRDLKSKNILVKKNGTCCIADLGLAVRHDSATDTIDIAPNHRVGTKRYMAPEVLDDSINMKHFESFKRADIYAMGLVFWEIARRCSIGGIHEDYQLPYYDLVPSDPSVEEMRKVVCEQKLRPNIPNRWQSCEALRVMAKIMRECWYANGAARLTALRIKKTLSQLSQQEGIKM
# Protein kinase C epsilon type (Homo sapiens), sequence (Q02156 whole entry): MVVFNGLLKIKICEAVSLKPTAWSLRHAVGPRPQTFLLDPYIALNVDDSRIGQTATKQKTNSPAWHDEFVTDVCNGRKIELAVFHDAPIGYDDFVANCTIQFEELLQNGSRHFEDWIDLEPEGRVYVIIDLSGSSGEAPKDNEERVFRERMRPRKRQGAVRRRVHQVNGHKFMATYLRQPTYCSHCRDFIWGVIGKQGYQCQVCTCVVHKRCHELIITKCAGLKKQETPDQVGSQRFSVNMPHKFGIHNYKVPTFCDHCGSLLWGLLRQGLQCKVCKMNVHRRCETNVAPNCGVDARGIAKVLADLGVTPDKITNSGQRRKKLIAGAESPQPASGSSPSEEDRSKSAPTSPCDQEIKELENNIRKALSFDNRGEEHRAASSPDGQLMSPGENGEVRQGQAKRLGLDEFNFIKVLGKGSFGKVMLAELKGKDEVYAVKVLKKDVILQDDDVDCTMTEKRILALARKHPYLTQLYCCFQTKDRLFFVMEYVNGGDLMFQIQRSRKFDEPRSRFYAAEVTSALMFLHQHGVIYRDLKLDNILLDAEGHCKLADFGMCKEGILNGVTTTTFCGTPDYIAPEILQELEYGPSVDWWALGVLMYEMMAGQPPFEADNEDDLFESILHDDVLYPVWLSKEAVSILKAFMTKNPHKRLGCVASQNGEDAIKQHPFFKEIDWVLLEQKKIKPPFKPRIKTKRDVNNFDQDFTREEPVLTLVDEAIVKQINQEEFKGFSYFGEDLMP
# Fibroblast growth factor receptor 2 (Homo sapiens), sequence (P21802 22-821 limits assumed): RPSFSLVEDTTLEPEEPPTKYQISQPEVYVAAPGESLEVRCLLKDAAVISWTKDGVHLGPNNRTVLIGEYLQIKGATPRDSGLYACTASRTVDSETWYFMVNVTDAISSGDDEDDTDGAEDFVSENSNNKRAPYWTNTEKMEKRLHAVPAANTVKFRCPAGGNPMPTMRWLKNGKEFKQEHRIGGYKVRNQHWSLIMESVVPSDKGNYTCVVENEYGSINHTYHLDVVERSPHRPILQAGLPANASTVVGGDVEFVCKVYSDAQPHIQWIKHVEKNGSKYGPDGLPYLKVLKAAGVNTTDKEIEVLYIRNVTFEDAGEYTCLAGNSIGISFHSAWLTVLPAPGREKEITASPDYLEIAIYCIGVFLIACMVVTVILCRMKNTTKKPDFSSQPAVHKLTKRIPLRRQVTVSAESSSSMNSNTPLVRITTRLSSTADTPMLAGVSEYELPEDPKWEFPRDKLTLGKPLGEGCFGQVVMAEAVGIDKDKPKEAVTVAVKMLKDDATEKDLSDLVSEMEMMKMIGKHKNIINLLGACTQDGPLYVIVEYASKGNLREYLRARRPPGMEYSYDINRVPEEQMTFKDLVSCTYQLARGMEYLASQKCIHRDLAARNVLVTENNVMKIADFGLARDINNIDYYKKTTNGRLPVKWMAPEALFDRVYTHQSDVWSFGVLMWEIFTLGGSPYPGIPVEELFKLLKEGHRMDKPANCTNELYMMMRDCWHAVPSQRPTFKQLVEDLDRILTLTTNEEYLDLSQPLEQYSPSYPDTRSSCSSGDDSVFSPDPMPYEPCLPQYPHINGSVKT
# Cyclin-dependent kinase 3 (Homo sapiens), sequence (Q00526 whole entry, looked up): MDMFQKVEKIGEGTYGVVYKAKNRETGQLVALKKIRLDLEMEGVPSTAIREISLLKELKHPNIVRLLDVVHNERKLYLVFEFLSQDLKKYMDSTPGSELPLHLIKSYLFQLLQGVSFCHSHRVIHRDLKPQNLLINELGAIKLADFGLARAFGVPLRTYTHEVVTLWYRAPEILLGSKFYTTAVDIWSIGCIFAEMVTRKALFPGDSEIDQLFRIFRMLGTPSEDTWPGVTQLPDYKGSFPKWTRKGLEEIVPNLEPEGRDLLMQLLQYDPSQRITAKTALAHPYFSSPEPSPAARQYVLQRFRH
# Tyrosine-protein kinase JAK2 (Homo sapiens), sequence (O60674 whole entry, the tested form may be a part): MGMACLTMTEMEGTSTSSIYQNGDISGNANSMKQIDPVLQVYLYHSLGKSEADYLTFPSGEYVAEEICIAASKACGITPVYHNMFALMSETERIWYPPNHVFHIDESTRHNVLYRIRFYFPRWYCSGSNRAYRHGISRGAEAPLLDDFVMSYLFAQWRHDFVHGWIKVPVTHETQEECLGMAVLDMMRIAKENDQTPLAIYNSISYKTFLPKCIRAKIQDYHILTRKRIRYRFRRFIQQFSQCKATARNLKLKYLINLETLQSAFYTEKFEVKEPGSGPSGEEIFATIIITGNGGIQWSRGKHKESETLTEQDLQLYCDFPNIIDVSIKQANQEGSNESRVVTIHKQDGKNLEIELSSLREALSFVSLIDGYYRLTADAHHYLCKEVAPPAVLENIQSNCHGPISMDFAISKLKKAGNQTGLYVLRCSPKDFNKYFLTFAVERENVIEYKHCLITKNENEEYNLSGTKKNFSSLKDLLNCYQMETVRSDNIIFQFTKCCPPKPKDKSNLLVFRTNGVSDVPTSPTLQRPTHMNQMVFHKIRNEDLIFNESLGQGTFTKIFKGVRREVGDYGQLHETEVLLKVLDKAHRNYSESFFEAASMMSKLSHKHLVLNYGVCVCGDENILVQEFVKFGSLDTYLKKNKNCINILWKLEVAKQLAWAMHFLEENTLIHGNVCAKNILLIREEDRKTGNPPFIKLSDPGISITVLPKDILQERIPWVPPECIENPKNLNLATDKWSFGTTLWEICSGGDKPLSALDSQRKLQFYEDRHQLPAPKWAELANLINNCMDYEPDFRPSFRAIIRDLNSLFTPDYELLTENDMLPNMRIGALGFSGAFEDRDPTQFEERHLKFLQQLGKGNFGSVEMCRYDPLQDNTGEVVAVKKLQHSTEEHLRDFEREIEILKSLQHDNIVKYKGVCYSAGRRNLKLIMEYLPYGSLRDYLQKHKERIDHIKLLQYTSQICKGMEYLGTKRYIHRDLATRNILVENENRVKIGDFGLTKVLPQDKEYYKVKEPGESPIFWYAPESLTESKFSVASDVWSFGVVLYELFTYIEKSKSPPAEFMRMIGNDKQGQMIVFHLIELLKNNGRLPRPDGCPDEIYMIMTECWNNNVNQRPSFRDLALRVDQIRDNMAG
smiles,measurement,setting,value
Cc1cnc(N)nc1OCC(C)(C)CO,inhibition,[1],inactive
same,inhibition,[2],inactive
same,inhibition,[3],inactive
same,inhibition,[4],inactive
same,half-life,[5],2.42 days
same,inhibition,[6],inactive
same,inhibition,[7],inactive
same,inhibition,[8],inactive
same,inhibition,[9],inactive
same,inhibition,[10],inactive
same,inhibition,[11],inactive
same,inhibition,[12],inactive
same,inhibition,[13],inactive
same,Activity,MDA-MB-231,inactive
same,inhibition,Homo sapiens,inactive
same,Activity,HMEC,Non-toxic
same,inhibition,[14],inactive
same,inhibition,[15],inactive
same,inhibition,[16],inactive
same,inhibition,[17],inactive
same,inhibition,[18],inactive
same,inhibition,[19],inactive
same,Activity,U2OS,inactive
same,inhibition,[20],inactive
same,inhibition,[21],inactive
same,Activity,HeLa,inactive
same,inhibition,[22],inactive
same,Activity,UOK 262 [23],inactive
same,half-life,[24],330 min
same,inhibition,[25],inactive
same,Activity,UOK 262 [26],inactive
same,Activity,HCT-116,inactive
same,CLH,[27],60 µL/min/mg
same,inhibition,[28],inactive
same,Activity,A549,inactive
same,Activity,BJ,Non-toxic
same,inhibition,[29],inactive
same,inhibition,[30],inactive
same,inhibition,[31],inactive
same,half-life,[32],3.58 days
same,Activity,SW480,inactive
same,inhibition,[33],inactive
